{
  "source": "ChEMBL document CHEMBL3108674",
  "about": "“6-Alkoxy-5-aryl-3-pyridinecarboxamides, a new series of bioavailable cannabinoid receptor type 1 (CB1) antagonists including peripherally selective compounds” (J Med Chem, 2013)",
  "key": {"[1]": {"test": "Ratio of drug level in brain to plasma in rat", "assay_type": "ADME", "conditions": "brain and plasma, read-out: BPR"}, "[2]": {"test": "Oral bioavailability in rat", "assay_type": "ADME, organism-based", "conditions": "in vivo", "how_it_was_run": "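Bioavailability from rat single-dose PK, comparing oral dosing (10, 7.9 or 9 mg/kg, depending on compound) with intravenous dosing.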"}, "[3]": {"test": "Tmax in po dosed rat plasma", "assay_type": "ADME, organism-based", "how_it_was_run": "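Single-dose rat PK study: compound given orally at 7.9 or 9 mg/kg, depending on compound. Plasma exposure followed over time, and Tmax (h) taken from the plasma concentration–time profile.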"}, "[4]": {"test": "Tmax in rat plasma at 10 mg/kg, po", "assay_type": "ADME, organism-based", "set-up": "dose 10 mg/kg, route oral", "how_it_was_run": "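Single oral dose of 10 mg/kg in rats. Plasma concentrations followed over time, and time to peak plasma level (h) read from the profile.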"}, "Rattus norvegicus [5]": {"system": "Rattus norvegicus", "test": "Maximum unbound fraction in rat at 10 mg/kg, po", "assay_type": "ADME, organism-based", "set-up": "dose 10 mg/kg, route oral", "conditions": "in vivo", "how_it_was_run": "(§1)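 Single-dose oral PK in rats at 10 mg/kg, measuring peak plasma concentration. The maximum unbound level was given alongside rat plasma protein binding (%).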"}, "[6]": {"test": "Clearance in iv dosed rat", "assay_type": "ADME, organism-based", "conditions": "in vivo"}, "[7]": {"test": "Volume of distribution at steady state in iv dosed rat", "assay_type": "ADME, organism-based", "conditions": "in vivo, read-out: Vdss"}, "[8]": {"test": "Plasma protein binding in rat", "assay_type": "ADME, cell-free", "conditions": "read-out: PPB (converted)"}, "Rattus norvegicus [9]": {"system": "Rattus norvegicus", "test": "Increase of insulin sensitivity in high fat diet-fed Sprague-Dawley rat assessed as decrease in insulin AUC at 10 mg/kg, po qd administered for 24 days followed by glucose challenge by oral glucose tolerance test", "assay_type": "functional, organism-based", "set-up": "dose 10 mg/kg"}, "Plasma [10]": {"system": "Plasma", "test": "Maximum unbound fraction in rat plasma at 10 mg/kg, po", "assay_type": "ADME, organism-based", "set-up": "dose 10 mg/kg, route oral", "conditions": "in vivo", "how_it_was_run": "as §1"}, "[11]": {"test": "Cmax in rat plasma at 10 mg/kg, po", "assay_type": "ADME, organism-based", "set-up": "dose 10 mg/kg, route oral", "how_it_was_run": "as §1"}, "Cannabinoid receptor 2": {"target": "Cannabinoid receptor 2 (Homo sapiens, UniProt P34972)", "sequence (P34972 whole entry)": "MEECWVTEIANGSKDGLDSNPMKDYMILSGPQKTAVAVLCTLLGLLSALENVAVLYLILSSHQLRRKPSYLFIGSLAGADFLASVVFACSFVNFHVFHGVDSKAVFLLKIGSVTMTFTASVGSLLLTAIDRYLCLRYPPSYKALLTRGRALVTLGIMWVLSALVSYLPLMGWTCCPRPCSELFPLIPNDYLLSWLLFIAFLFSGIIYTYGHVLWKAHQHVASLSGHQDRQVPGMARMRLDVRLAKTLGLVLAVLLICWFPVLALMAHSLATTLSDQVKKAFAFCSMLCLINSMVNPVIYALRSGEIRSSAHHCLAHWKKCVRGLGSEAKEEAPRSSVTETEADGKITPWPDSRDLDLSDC", "test": "Displacement of [3H]CP55940 from human CB2 receptor expressed in CHOK1 cells after 1 hr by liquid scintillation counting analysis", "assay_type": "cell-based, CHO-K1", "how_it_was_run": "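Membranes from butyrate-treated (5 mM, 24 h) CHO-K1 cells stably expressing human CB2, incubated with 0.3 nM [3H]CP55940 and increasing ligand concentrations, 60 min, 30 °C, pH 7.4 Tris buffer with 0.1% fatty acid-free BSA and 1% DMSO; nonspecific binding with 10 μM CP55940; filtration, scintillation counting; tested in triplicate.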"}, "[12]": {"test": "Cmax in Sprague-Dawley rat plasma at 30 mg/kg, po qd after 10 days by LC-MS/MS analysis", "assay_type": "ADME, organism-based", "set-up": "dose 30 mg/kg, route oral", "how_it_was_run": "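Male Sprague-Dawley rats (n = 3 per compound) given 30 mg/kg/day as feed admix for 10 days; jugular vein catheter implanted 4 days before sampling; on day 10 switched to drug-free high fat chow, then serial K3EDTA blood samples over 24 h; plasma drug levels by LC-MS.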"}, "[13]": {"test": "Oral bioavailability in rat at 7.9 mg/kg", "assay_type": "ADME, organism-based", "conditions": "in vivo"}, "Rattus norvegicus [14]": {"system": "Rattus norvegicus", "test": "Reduction of leptin level in high fat diet-fed Sprague-Dawley rat plasma at 30 mg/kg, po qd after 24 days by ELISA", "assay_type": "functional, organism-based", "set-up": "dose 30 mg/kg", "how_it_was_run": "(§2)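 Diet-induced obese Sprague-Dawley rats (high responders), single-housed, groups of n = 9 matched for body weight and MRS body fat; drug given as food admix for 24 days alongside pair-fed groups; body weight and food intake measured daily; body fat by MRS; plasma leptin by ELISA; mean ± SEM, ANOVA with Dunnett's test versus vehicle.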"}, "Rattus norvegicus [15]": {"organism": "Rattus norvegicus", "test": "Reduction in body weight gain in high fat diet-fed Sprague-Dawley rat at […]", "assay_type": "functional, organism-based"}, "[16]": {"test": "Volume of distribution at steady state in rat at 1 mg/kg, iv", "assay_type": "ADME, organism-based", "set-up": "dose 1 mg/kg, route intravenous", "conditions": "in vivo, read-out: Vdss"}, "[17]": {"test": "Cmax in rat plasma at 7.9 mg/kg, po", "assay_type": "ADME, organism-based", "set-up": "dose 7.9 mg/kg, route oral"}, "[18]": {"test": "Drug uptake in Sprague-Dawley rat brain at 30 mg/kg, po qd after 10 days by LC-MS/MS analysis", "assay_type": "ADME, organism-based", "set-up": "dose 30 mg/kg, route oral", "conditions": "read-out: Drug uptake"}, "Rattus norvegicus [19]": {"system": "Rattus norvegicus", "test": "Maximum unbound fraction in rat at 7.9 mg/kg, po", "assay_type": "ADME, organism-based", "set-up": "dose 7.9 mg/kg, route oral", "conditions": "in vivo"}, "Plasma [20]": {"system": "Plasma", "test": "Maximum unbound fraction in rat plasma at 7.9 mg/kg, po", "assay_type": "ADME, organism-based", "set-up": "dose 7.9 mg/kg, route oral", "conditions": "in vivo"}, "Hepatocyte": {"system": "Hepatocyte", "test": "Intrinsic clearance in rat hepatocytes at 10 uM by LC-MS/MS analysis", "assay_type": "ADME, cell-based"}, "Rattus norvegicus [21]": {"system": "Rattus norvegicus", "test": "Reduction in body fat content in high fat diet-fed Sprague-Dawley rat at 30 mg/kg, po qd after 24 days", "assay_type": "functional, organism-based", "set-up": "dose 30 mg/kg", "how_it_was_run": "as §2"}, "[22]": {"test": "Clearance in rat at 1 mg/kg, iv", "assay_type": "ADME, organism-based", "set-up": "dose 1 mg/kg, route intravenous", "conditions": "in vivo"}, "[23]": {"test": "Ratio of drug level in Sprague-Dawley rat brain to plasma at 30 mg/kg, po qd after 10 days by LC-MS/MS analysis", "assay_type": "ADME, organism-based", "set-up": "dose 30 mg/kg, route oral", "conditions": "brain and plasma, read-out: BPR"}, "Rattus norvegicus [24]": {"system": "Rattus norvegicus", "test": "Increase of insulin sensitivity in high fat diet-fed Sprague-Dawley rat assessed as decrease in insulin AUC at 30 mg/kg, po qd administered for 24 days followed by glucose challenge by oral glucose tolerance test", "assay_type": "functional, organism-based", "set-up": "dose 30 mg/kg"}, "[25]": {"test": "Tmax in rat plasma at 7.9 mg/kg, po", "assay_type": "ADME, organism-based", "set-up": "dose 7.9 mg/kg, route oral"}, "Liver microsome": {"system": "Liver microsome", "test": "Clearance in rat liver microsomes at 2 uM by LC-MS/MS analysis", "assay_type": "ADME", "how_it_was_run": "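Rat liver microsomes at 0.5 mg/mL were incubated with 2 μM compound (final) and an NADPH-regenerating system. Aliquots were taken at 1, 3, 6, 9, 15, 25, 35 and 45 min and quenched in acetonitrile containing internal standard. Depletion was measured by LC-MS/MS. Clmic = −slope × 1000 / protein concentration (mg/mL), not corrected for microsomal protein binding.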"}, "Cannabinoid receptor 1": {"target": "Cannabinoid receptor 1 (Homo sapiens, UniProt P21554)", "sequence (P21554 whole entry)": "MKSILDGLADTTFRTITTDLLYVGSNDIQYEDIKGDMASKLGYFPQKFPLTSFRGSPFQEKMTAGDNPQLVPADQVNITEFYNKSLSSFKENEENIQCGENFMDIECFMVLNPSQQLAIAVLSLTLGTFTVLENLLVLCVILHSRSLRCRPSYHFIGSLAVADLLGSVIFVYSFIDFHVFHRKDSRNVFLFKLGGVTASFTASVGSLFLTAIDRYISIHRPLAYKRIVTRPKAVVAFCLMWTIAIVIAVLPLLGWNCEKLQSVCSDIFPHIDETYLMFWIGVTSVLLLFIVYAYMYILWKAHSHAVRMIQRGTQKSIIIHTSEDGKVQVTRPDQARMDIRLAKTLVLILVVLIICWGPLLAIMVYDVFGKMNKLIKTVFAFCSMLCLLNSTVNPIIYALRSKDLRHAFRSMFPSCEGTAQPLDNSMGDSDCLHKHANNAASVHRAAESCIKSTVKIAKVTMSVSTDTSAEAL", "test": "Antagonist activity at human CB1 receptor overexpressed in HEK cells assessed as [35S]GTPgamma binding after 1 hr by liquid scintillation counting analysis", "assay_type": "functional, cell-based, HEK293"}},
  "note": "Calls of active or inactive are those of the source. No cut-off for these calls is given here.",
  "data": [
    {"smiles": "Cc1c(C(=O)NN2CCCCC2)nn(-c2ccc(Cl)cc2Cl)c1-c1ccc(Cl)cc1", "note": "[RIMONABANT]", "values": [
      {"measurement": "Kp", "setting": "[1]", "result": 3},
      {"measurement": "bioavailability", "setting": "[2]", "result": 12, "unit": "%"},
      {"measurement": "Tmax", "setting": "[3]", "result": 1, "unit": "h"},
      {"measurement": "Tmax", "setting": "[4]", "result": 1.5, "unit": "h"},
      {"measurement": "fCmax", "setting": "Rattus norvegicus [5]", "result": 1.8, "unit": "nM"},
      {"measurement": "clearance", "setting": "[6]", "result": 17, "unit": "mL/min/kg"},
      {"measurement": "Vd", "setting": "[7]", "result": 11.5, "unit": "L/kg"},
      {"measurement": "fraction unbound", "setting": "[8]", "result": 0.003},
      {"measurement": "Activity", "setting": "Rattus norvegicus [9]", "result": "Active"},
      {"measurement": "Cp(f)max", "setting": "Plasma [10]", "result": 0.83, "unit": "ng/mL"},
      {"measurement": "Cmax", "setting": "[11]", "result": 244, "unit": "ng/mL"}
    ]},
    {"smiles": "O=C(N[C@@H]1CCCC[C@H]1O)c1cnc(OCC2CC2)c(-c2ccc(Cl)cc2)c1", "values": [
      {"measurement": "Ki", "setting": "Cannabinoid receptor 2", "result": "> 7000", "unit": "nM"},
      {"measurement": "Cmax", "setting": "[12]", "result": 1020, "unit": "ng/mL"},
      {"measurement": "Kp", "setting": "[1]", "result": 0.7},
      {"measurement": "bioavailability", "setting": "[13]", "result": 23, "unit": "%"},
      {"measurement": "Activity", "setting": "Rattus norvegicus [14]", "result": "Active"},
      {"measurement": "Activity", "setting": "Rattus norvegicus [15]", "result": "Active"},
      {"measurement": "Vd", "setting": "[16]", "result": 1.8, "unit": "L/kg"},
      {"measurement": "Cmax", "setting": "[17]", "result": 729, "unit": "ng/mL"},
      {"measurement": "concentration at 240 h", "setting": "[18]", "result": 1400, "unit": "ng/g"},
      {"measurement": "fCmax", "setting": "Rattus norvegicus [19]", "result": "< 28", "unit": "nM"},
      {"measurement": "Cp(f)max", "setting": "Plasma [20]", "result": "< 11", "unit": "ng/mL"},
      {"measurement": "CLH", "setting": "Hepatocyte", "result": 3.3, "unit": "µL/min"},
      {"measurement": "fraction unbound", "setting": "[8]", "result": "< 0.016"},
      {"measurement": "Activity", "setting": "Rattus norvegicus [21]", "result": "Active"},
      {"measurement": "clearance", "setting": "[22]", "result": 7.4, "unit": "mL/min/kg"},
      {"measurement": "Kp at 240 h", "setting": "[23]", "result": 1.3},
      {"measurement": "Activity", "setting": "Rattus norvegicus [24]", "result": "Active"},
      {"measurement": "Tmax", "setting": "[25]", "result": 1.9, "unit": "h"},
      {"measurement": "CLH", "setting": "Liver microsome", "result": 64, "unit": "µL/min/mg"},
      {"measurement": "EC50", "setting": "Cannabinoid receptor 1", "result": 3.9, "unit": "nM"}
    ]}
  ]
}
